Reference: ChEMBL document CHEMBL1129791, “Antipsoriatic anthrones with modulated redox properties. 3. 10-thio-substituted 1,8-dihydroxy-9(10H)-anthracenones as inhibitors of keratinocyte growth, 5-lipoxygenase, and the formation of 12(S)-HETE in mouse epidermis” (J Med Chem, 1996)

Assays:
[1] = biological target: T1, Polyunsaturated fatty acid lipoxygenase ALOX12 (Mus musculus, UniProt P39655); assay: Tested for inhibition of 12-LO (12-lipoxygenase) as an inhibitor of 12(S)-HETE biosynthesis in mouse epidermal homogenates
T1 sequence (P39655 whole entry): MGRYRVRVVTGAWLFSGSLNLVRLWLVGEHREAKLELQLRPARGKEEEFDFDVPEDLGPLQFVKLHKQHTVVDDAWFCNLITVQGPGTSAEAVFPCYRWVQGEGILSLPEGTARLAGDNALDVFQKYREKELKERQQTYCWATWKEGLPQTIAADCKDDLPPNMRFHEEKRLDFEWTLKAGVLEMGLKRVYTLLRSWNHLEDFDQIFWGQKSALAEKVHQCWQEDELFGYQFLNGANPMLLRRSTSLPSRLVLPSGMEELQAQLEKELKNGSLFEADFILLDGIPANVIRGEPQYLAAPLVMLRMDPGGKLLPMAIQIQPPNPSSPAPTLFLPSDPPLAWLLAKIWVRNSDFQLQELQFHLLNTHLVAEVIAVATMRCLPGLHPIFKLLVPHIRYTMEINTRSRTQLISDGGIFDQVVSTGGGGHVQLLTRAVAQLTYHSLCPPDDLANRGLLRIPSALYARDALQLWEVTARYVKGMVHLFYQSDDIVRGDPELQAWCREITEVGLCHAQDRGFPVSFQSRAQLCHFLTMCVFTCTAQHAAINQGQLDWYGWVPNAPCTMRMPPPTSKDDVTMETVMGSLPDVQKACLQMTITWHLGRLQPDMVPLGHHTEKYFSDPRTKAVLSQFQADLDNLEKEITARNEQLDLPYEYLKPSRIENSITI

[2] = biological target: T2, Arachidonate 5-lipoxygenase (Bos taurus, UniProt Q9BEG3); assay: Tested for inhibition of 5-lipoxygenase as inhibition of 5-HETE and LTB4 biosynthesis in bovine PMNL
T2 sequence (Q9BEG3 whole entry): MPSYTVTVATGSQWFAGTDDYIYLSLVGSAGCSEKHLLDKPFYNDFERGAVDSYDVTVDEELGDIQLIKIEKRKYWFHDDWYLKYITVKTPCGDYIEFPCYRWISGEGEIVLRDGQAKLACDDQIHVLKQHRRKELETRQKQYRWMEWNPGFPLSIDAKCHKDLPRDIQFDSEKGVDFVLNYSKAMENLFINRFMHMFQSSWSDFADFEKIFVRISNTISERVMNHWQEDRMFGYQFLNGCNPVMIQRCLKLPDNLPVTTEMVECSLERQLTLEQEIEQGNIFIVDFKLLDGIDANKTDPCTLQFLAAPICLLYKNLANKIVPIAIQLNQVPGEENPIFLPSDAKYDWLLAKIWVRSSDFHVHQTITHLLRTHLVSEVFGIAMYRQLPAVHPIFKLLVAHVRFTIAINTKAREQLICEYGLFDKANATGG

HaCaT [3] = assay: Compound was tested for activity of LDH(mU) release in HaCat cells after treatment with 2 uM compound; assay type: functional, Homo sapiens
Summary of the method: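 Human HaCaT keratinocytes exposed to 2 µM compound for 4 h at 37 °C. Extracellular LDH measured by UV method with pyruvate and NADH, expressed as mU/mL. Vehicle controls run in parallel; N = 3.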

[4] = Deoxyribose degradation (DD) as umol of malondialdehyde/mmol of deoxyribose released by 75 uM; assay type: functional
Summary of the method: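 Deoxyribose degradation run in 30 mM KH2PO4-KOH buffer, pH 7.4, with 75 µM compound. Incubated 2 h at 37 °C in shaking water bath. TBA-reactive material read at 532 nm and expressed as µmol malondialdehyde per mmol deoxyribose.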

HaCaT [5] = assay: Tested for antiproliferative activity against HaCaT cells; assay type: functional, cell-based; settings: Homo sapiens
Summary of the method: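 HaCaT keratinocytes treated for 48 h. Dispersed cells counted by phase-contrast microscopy. Inhibition = (1 − test/control) × 100, using test N = 3 and control N = 6-8.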

[6] = half life in DMSO at 25 degrees celsius; assay type: ADME
[7] = half life in ethanol at 25 degrees celsius; assay type: ADME
[8] = Acidity constant in aqueous solution was determined; assay type: ADME
Summary of the method: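 UV absorption spectra recorded in buffer solutions spanning pH 2.5–12.0, with measured pH values corrected where needed. Absorbance at pH 2.5 was taken as the neutral species and at pH 12.0 as the fully deprotonated species. pKa was obtained from titration curves of absorbance at suitable wavelengths.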

[9] = Half life in DMSO at 25 degrees celsius was determined; assay type: ADME
[10] = Half life in ethanol at 25 degrees celsius was determined; assay type: ADME

| Compound | IC50 [1] [µM] | IC50 [2] [µM] | LDH (HaCaT [3]) [mU/mL] | DD [4] | IC50 (HaCaT [5]) [µM] | half-life [6] [h] | half-life [7] [h] | pKa [8] | half-life [9] [h] | half-life [10] [h] |
| --- | --- | --- | --- | --- | --- | --- | --- | --- | --- | --- |
| CCCSC1c2cccc(O)c2C(=O)c2c(O)cccc21 | > 30 | > 30 | 117 | 2.81 | 1.2 | – | – | – | – | – |
| O=C1c2c(O)cccc2C(SCCO)c2cccc(O)c21 | > 30 | 2 | 136 | 2.49 | 1.2 | – | – | – | – | – |
| CCSC1c2cccc(O)c2C(=O)c2c(O)cccc21 | > 30 | > 30 | – | 4.23 | 1.4 | – | – | – | – | – |
| O=C1c2c(O)cccc2C(SCCCc2ccccc2)c2cccc(O)c21 | – | – | – | 2.71 | > 5 | – | – | – | – | – |
| O=C1c2c(O)cccc2C(SCCc2ccccc2)c2cccc(O)c21 | > 30 | 30 | – | 2.78 | 4.7 | 4 | 3 | – | – | – |
| O=C1c2c(O)cccc2C(Sc2ccccc2O)c2cccc(O)c21 | 30 | 5 | 174 | 3.7 | 1.7 | – | – | – | – | – |
| CCOC(=O)CCSC1c2cccc(O)c2C(=O)c2c(O)cccc21 | 30 | > 30 | 124 | 5.52 | 1.6 | – | – | – | – | – |
| O=C1c2c(O)cccc2C(Sc2ccc(O)cc2)c2cccc(O)c21 | 3 | 2 | 148 | 3.61 | 0.1 | – | – | 6.2 | 55 | 34 |
| COc1ccc(CSC2c3cccc(O)c3C(=O)c3c(O)cccc32)cc1 | 30 | > 30 | – | 5.01 | 3 | – | – | 6.1 | 23 | 5 |
| CCCCOC(=O)CCSC1c2cccc(O)c2C(=O)c2c(O)cccc21 | 30 | 30 | – | 5.38 | 2.3 | – | – | 5.7 | 11 | 2 |
| NC(CSC1c2cccc(O)c2C(=O)c2c(O)cccc21)C(=O)O (stereo not given) | 30 | > 30 | – | 2.33 | > 5 | – | – | – | – | – |
| Nc1ccccc1SC1c2cccc(O)c2C(=O)c2c(O)cccc21 | 6 | 2 | 255 | 4.76 | 0.1 | – | – | 8.4 | 26 | 20 |
| O=C1c2c(O)cccc2C(SCc2ccccc2)c2cccc(O)c21 | 30 | > 30 | – | 3.74 | 1.4 | – | – | – | – | – |
| O=C1c2c(O)cccc2C(SCCCS)c2cccc(O)c21 | 30 | > 30 | 369 | 4.09 | 0.8 | – | – | – | – | – |
| Nc1ccc(SC2c3cccc(O)c3C(=O)c3c(O)cccc32)cc1 | > 30 | 7 | 184 | 1.49 | 0.9 | – | – | – | – | – |
| O=C(O)CCSC1c2cccc(O)c2C(=O)c2c(O)cccc21 | 30 | 2 | – | 6.34 | 1.9 | – | – | – | – | – |
| COc1ccccc1SC1c2cccc(O)c2C(=O)c2c(O)cccc21 | 3 | 6 | – | 4.33 | 4.2 | – | – | – | – | – |
| COC(=O)CSC1c2cccc(O)c2C(=O)c2c(O)cccc21 | > 30 | 13 | – | 4.89 | 1.9 | – | – | – | – | – |
| O=C1c2c(O)cccc2C(SCC(O)CO)c2cccc(O)c21 (stereo not given) | > 30 | 9 | – | 2.45 | 1.7 | – | – | – | – | – |
| COC(=O)CCSC1c2cccc(O)c2C(=O)c2c(O)cccc21 | 27 | 15 | 133 | 5.25 | 1.1 | – | – | – | – | – |
| CCCCOC(=O)CSC1c2cccc(O)c2C(=O)c2c(O)cccc21 | 30 | > 30 | – | 4.19 | 2.1 | – | – | – | – | – |
| COc1ccc(SC2c3cccc(O)c3C(=O)c3c(O)cccc32)cc1 | 30 | 3 | 137 | 1.59 | 1.7 | – | – | 7.9 | 32 | 21 |
| O=C(O)CSC1c2cccc(O)c2C(=O)c2c(O)cccc21 | 30 | > 30 | – | 6.12 | > 5 | – | – | – | – | – |
| COc1cccc(SC2c3cccc(O)c3C(=O)c3c(O)cccc32)c1 | 30 | – | – | 4.29 | 1.8 | – | – | – | – | – |
| CCOC(=O)CSC1c2cccc(O)c2C(=O)c2c(O)cccc21 | > 30 | > 30 | – | 4.51 | 4.5 | – | – | – | – | – |
| O=C1c2c(O)cccc2C(Sc2ccccc2)c2cccc(O)c21 | 30 | 8 | – | 4.13 | 3.7 | – | – | 5.4 | 28 | 12 |
| CC(SC1c2cccc(O)c2C(=O)c2c(O)cccc21)C(=O)O (stereo not given) | 15 | > 30 | – | 9.34 | 0.2 | – | – | – | – | – |
